Measured values published in ChEMBL document CHEMBL2046302, “Fused tricyclic indoles as S1P₁ agonists with robust efficacy in animal models of autoimmune disease” (Bioorg Med Chem Lett, 2012).
Calls of active or inactive are those of the source. No cut-off for these calls is given here.

How the values were obtained:
[1] = test system: Rattus norvegicus; test: Immunosuppressant activity in collagen-induced Lewis rat arthritis model assessed as reduction in joint inflammation at 0.075 mg/kg, po qd; assay type: functional, organism-based; set-up: dose 0.075 mg/kg
[2] = biological target: Sphingosine 1-phosphate receptor 1 (Homo sapiens, UniProt P21453); test: Agonist activity against human S1P1 assessed as accumulation of cAMP by HTRF assay; assay type: functional
Sphingosine 1-phosphate receptor 1, sequence (P21453 whole entry): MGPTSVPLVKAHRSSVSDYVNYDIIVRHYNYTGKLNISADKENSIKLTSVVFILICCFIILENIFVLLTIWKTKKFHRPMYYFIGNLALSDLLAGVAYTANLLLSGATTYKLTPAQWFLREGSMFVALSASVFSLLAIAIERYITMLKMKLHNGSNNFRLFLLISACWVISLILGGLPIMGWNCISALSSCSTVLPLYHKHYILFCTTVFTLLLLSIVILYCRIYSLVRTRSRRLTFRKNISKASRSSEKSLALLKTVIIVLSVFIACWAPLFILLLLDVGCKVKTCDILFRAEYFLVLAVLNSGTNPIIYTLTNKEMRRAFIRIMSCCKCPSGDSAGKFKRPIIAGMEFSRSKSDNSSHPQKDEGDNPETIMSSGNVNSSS
Outline: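 Agonist EC50 was read from a cAMP HTRF assay run on human, rat and mouse S1P1. Response was scaled against S1P, and values are the mean of three or more replicates.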

Compound | Activity [1] | EC50 [2] [nM]
CN(Cc1cnc2nc(N)nc(N)c2n1)c1ccc(C(=O)N[C@@H](CCC(=O)O)C(=O)O)cc1 | Active | 
N#Cc1cc(OC(F)(F)F)cc(-c2nc(-c3ccc4[nH]c5c(c4c3)CCC5CC(=O)O)no2)c1 (racemic) |  | 1.1
COc1cc(C#N)cc(-c2nc(-c3ccc4[nH]c5c(c4c3)CCC5CC(=O)O)no2)c1 (racemic) |  | 157
N#Cc1cc(-c2nc(-c3ccc4[nH]c5c(c4c3)CCC5CC(=O)O)no2)ccc1OC(F)(F)F (racemic) |  | 3.2
COc1ccc(-c2nc(-c3ccc4[nH]c5c(c4c3)CCC5CC(=O)O)no2)cc1C#N (racemic) |  | 4.6
CC(C)Oc1ccc(-c2nc(-c3ccc4[nH]c5c(c4c3)CCC5CC(=O)O)no2)cc1C#N (racemic) |  | 7.5
N#Cc1cc(OC(F)(F)F)cc(-c2nc(-c3ccc4c(c3)cc3n4CCC3CC(=O)O)no2)c1 (racemic) |  | 0.25
COc1cc(C#N)cc(-c2nc(-c3ccc4c(c3)cc3n4CCC3CC(=O)O)no2)c1 (racemic) |  | 4.6
O=C(O)CC1CCn2c1cc1cc(-c3noc(-c4cc(C(F)(F)F)cc(C(F)(F)F)c4)n3)ccc12 (racemic) |  | 2.1
